Test results reported in paper PMC2787731 (Biochimica et biophysica acta, 2009).
Values joined by “and” are separate entries in the source; they are usually repeats but may differ in a detail not shown here. Identical values can stand only once. “Also recorded” adds a separate entry of the source. Like-named read-outs stand apart in the source and are kept apart here.

Columns and labels:
[1] = system: THP1 macrophage foam cells; assay type: cell-based, human; conditions: 10 μM; for Change in intracellular cholesteryl esters vs vehicle control: BSA only acceptor
[2] = molecular target: T1, recombinant CES1 (Homo sapiens, UniProt P23141); experiment: Inhibition of carboxylesterase activity of recombinant human CES1; assay type: biochemical; conditions: for Effect on carboxylesterase activity of recombinant CES1 (in words) / Mode of inhibition of recombinant CES1 / Inhibition of carboxylesterase activity of CES1: pNPV; for Mode of inhibition of recombinant CES1: curve fit of fractional inhibition, Dixon plots; for Inhibition of carboxylesterase activity of CES1: concentration not given
T1 sequence (P23141 18-567): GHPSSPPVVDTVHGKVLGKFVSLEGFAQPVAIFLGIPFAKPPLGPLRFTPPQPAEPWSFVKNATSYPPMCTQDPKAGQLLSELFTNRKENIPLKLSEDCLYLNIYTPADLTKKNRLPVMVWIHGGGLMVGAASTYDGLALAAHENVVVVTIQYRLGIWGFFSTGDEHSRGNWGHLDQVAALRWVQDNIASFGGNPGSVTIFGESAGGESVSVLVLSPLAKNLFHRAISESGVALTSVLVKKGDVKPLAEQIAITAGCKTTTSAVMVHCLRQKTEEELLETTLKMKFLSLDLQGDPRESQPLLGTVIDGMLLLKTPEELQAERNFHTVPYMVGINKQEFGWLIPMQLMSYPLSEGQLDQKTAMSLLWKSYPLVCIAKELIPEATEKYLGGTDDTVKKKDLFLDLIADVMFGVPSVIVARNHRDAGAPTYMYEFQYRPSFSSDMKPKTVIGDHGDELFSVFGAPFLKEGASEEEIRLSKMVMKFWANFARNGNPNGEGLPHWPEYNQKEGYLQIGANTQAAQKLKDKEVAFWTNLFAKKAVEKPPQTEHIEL

[3] = molecular target: T2, carboxylesterase activity of THP1 cell lysates (Homo sapiens, UniProt P23141); experiment: Inhibition of carboxylesterase activity of THP1 cell lysates; assay type: biochemical
T2 sequence (P23141 18-567): T1 sequence (P23141 18-567)

[4] = molecular target: T1, recombinant CES1; assay type: biochemical; conditions: read-out: Inhibition of CES1 hydrolytic activity toward trans-permethrin, 20 μM AA; trans-permethrin 50 μM; 2% (w/v) fatty acid-free bovine serum albumin added
[5] = molecular target: T3, rat CES1 ortholog (Hydrolase A) (Rattus norvegicus, UniProt P16303); experiment: Inhibition of rat CES1 ortholog; assay type: biochemical
T3 sequence (P16303 19-565): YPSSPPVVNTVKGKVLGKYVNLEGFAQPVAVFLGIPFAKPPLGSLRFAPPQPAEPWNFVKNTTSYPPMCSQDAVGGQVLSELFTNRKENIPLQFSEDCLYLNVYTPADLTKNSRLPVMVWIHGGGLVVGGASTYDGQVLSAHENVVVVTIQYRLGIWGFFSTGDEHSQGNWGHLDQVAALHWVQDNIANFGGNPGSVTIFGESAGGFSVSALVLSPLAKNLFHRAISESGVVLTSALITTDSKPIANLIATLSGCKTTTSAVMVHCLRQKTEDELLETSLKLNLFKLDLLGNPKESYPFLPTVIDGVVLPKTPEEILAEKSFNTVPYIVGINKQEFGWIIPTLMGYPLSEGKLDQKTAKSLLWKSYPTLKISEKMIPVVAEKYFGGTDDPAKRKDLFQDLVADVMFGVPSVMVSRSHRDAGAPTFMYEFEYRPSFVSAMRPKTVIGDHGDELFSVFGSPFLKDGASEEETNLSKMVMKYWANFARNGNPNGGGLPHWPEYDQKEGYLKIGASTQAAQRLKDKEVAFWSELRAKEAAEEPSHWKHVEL

[6] = molecular target: T4, recombinant CES2 (Homo sapiens, UniProt O00748); experiment: Inhibition of recombinant CES2 activity; assay type: biochemical
T4 sequence (O00748 27-559): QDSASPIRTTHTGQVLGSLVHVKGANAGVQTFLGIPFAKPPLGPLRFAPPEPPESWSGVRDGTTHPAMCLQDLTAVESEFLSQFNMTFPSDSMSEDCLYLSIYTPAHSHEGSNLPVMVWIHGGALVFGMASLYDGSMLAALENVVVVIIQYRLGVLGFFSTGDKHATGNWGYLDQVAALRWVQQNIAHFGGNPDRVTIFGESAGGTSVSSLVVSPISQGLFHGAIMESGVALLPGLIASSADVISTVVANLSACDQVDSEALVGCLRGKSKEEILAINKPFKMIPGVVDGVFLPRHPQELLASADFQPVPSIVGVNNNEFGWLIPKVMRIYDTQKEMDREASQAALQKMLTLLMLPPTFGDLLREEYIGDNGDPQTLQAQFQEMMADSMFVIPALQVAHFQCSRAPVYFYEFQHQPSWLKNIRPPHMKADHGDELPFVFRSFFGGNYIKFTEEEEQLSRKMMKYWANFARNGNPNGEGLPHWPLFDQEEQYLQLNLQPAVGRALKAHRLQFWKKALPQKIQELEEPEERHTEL

[7] = system: intracellular carboxylesterase activity of THP1 cells; experiment: Intracellular carboxylesterase activity in intact THP1 monocytes; assay type: cell-based, human; conditions: 10 μM, 80 min, pNPV
[8] = cited from earlier work
[9] = molecular target: T1, recombinant CES1; experiment: Activity-based probe; assay type: biochemical
Procedure, shortened: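 Recombinant human CES1 was expressed in baculovirus-infected Spodoptera frugiperda cells and purified. The enzyme was preincubated with test compound for 30 min and then treated with the activity-based probe fluorophosphonate-biotin. IC50 was estimated from probe labelling.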

[10] = CES1 IC50, recombinant CES1, pNPV 500 μM, 15 min preincubation at 37°C
[11] = Cell lysate IC50, THP1 cell lysate, pNPV 500 μM, 15 min preincubation at 37°C
[12] = read-out: CES1 IC50, recombinant CES1, pNPV 500 μM, 15 min preincubation at 37°C

CC(C)CC[C@@H](O)[C@@H](C)[C@H]1CC[C@H]2[C@@H]3CC=C4C[C@@H](O)CC[C@]4(C)[C@H]3CC[C@]12C [22(R)-HC, 22(R)-hydroxycholesterol]
Change in free cholesterol levels vs vehicle control ([1]; 12 h): No change
Change in intracellular cholesteryl esters vs vehicle control ([1]; 12 h): significant reduction
Effect on carboxylesterase activity of recombinant CES1 (in words) [2]: minimal activity
Inhibition of carboxylesterase activity of THP1 cell lysate ([3]; 50 μM oxysterol, pNPV): ~ 30%
Inhibitory effect on carboxylesterase activity of THP1 cell lysates (in words) ([3]; pNPV): little inhibitory activity

CCCCC/C=C\C/C=C\C/C=C\C/C=C\CCCC(=O)O [AA, 5Z,8Z,11Z,14Z-Eicosatetraenoic acid]
inhibition at 20 µM [4]: 14%
Ki [2]: 1.7 µM
IC50 [2, 10]: 2 ± 1 µM
Mode of inhibition of recombinant CES1 [2]: noncompetitive inhibition model
IC50 [5]: 50 µM
IC50 toward rat CES1 relative to the human enzyme ([5]; rat vs human CES1): 25 fold
Inhibition of carboxylesterase activity of THP1 cell lysate ([3]; 100 μM fatty acid, pNPV): ~ 90%
IC50 [3, 11]: 4 ± 1 µM
IC50 [6]: > 100 µM

CCCCC[C@H](O)/C=C/[C@@H]1[C@@H](C/C=C\CCCC(=O)O)[C@@H](O)C[C@H]1O [Prostaglandin F2α]
IC50 [2, 10]: > 100 µM

CCCCC/C=C\CC1OC1C/C=C\C/C=C\CCCC(=O)O (stereo not drawn) [11,12-EET, 11,12-Epoxy-5Z,8Z,14Z-eicosatrienoic acid]
IC50 [2, 12]: 27 ± 1 µM

CCCC/C=C\CCCCCCCC(=O)O [myristoleic acid, 9Z-Tetradecenoic acid]
IC50 [2, 10]: 12 ± 2 µM
IC50 [3, 11]: 23 ± 6 µM

C[C@H](CCCC(C)(C)O)[C@H]1CC[C@H]2[C@@H]3CC=C4C[C@@H](O)CC[C@]4(C)[C@H]3CC[C@]12C [25-HC, 25-hydroxycholesterol]
Inhibition of carboxylesterase activity of CES1 [2]: < 15%
Inhibitory effect on carboxylesterase activity of THP1 cell lysates (in words) ([3]; pNPV): minimal inhibitory effect
Inhibitory effect on carboxylesterase activity of THP1 cell lysates (in words) ([3]; pNPV, listed as 25-hydroxycholesterol): little inhibitory activity

CCCCC/C=C\C/C=C\CCCCCCCC(=O)O [linoleic acid, 9Z,12Z-Octadecadienoic acid]
IC50 [2, 10]: 9 ± 6 µM
IC50 [3, 11]: 20 ± 3 µM

C[C@H](CC[C@@H]1OC1(C)C)[C@H]1CC[C@H]2[C@@H]3CC=C4C[C@@H](O)CC[C@]4(C)[C@H]3CC[C@]12C [epoxycholesterol, 24(S),25-epoxycholesterol]
Change in free cholesterol levels vs vehicle control ([1]; 12 and 24 h): reduced
Change in intracellular cholesteryl esters vs vehicle control ([1]; 12 and 24 h): no significant changes
Inhibition of carboxylesterase activity of THP1 cell lysate ([3]; 50 μM oxysterol, pNPV): ~ 70%
IC50 [3, 11]: 8.1 µM

CCCCCCCCCCCCCC(=O)O [myristic acid, Tetradecanoic acid]
IC50 [2, 10]: 9 ± 3 µM
IC50 [3, 11]: 28 ± 4 µM

CCOP(=O)(OCC)Oc1ccc([N+](=O)[O-])cc1 [paraoxon]
Inhibition of intracellular carboxylesterase activity [7]: 87%

C[C@@H](CO)CCC[C@@H](C)[C@H]1CC[C@H]2[C@@H]3CC=C4C[C@@H](O)CC[C@]4(C)[C@H]3CC[C@]12C [27-HC, 27-hydroxycholesterol]
Change in intracellular cholesteryl esters vs vehicle control ([1]; 12 and 24 h): no significant changes
Change in free cholesterol levels vs vehicle control ([1]; 12 h): significantly reduced
Predicted solubility limit in aqueous solution [8]: 0.52 µM
IC50 [2]: 0.05 ± 0.02 µM
Ki ([2]; Kiapp, recombinant CES1, ester substrate 4-MUBA, data not shown): 0.0104 ± 0.0013 µM
Ki ([2]; Kiapp, recombinant CES1, substrate pNPV, 15 min preincubation with enzyme): 0.01 µM and 0.0101 µM
Mode of inhibition of recombinant CES1 [2]: partial non-competitive inhibitor
inhibition at 0.5 µM ([2]; read-out: Maximum inhibition of CES1 activity): ~67%
IC50 [9]: 0.04 ± 0.02 µM
Inhibition of carboxylesterase activity of THP1 cell lysate ([3]; 50 μM oxysterol, pNPV): ~ 78%
IC50 ([3]; IC50, carboxylesterase activity of THP1 whole-cell lysates, THP1 whole-cell lysates, pNPV): 0.033 µM
IC50 [6]: > 5 µM

CC(C)CCC[C@@H](C)[C@H]1CC[C@H]2[C@@H]3CC=C4C[C@@H](O)CC[C@]4(C)[C@H]3CC[C@]12C [cholesterol]
Effect on carboxylesterase activity of recombinant CES1 (in words) [2]: almost no effect
Inhibitory effect on carboxylesterase activity of THP1 cell lysates (in words) ([3]; pNPV): little inhibitory activity; also recorded: no inhibitory effect

CCCCC[C@H](O)/C=C/[C@H]1[C@H](O)CC(=O)[C@@H]1C/C=C\CCCC(=O)O [Prostaglandin E2]
IC50 [2, 10]: > 100 µM

CC(C)CCC[C@@H](C)[C@H]1CC[C@H]2[C@@H]3C(=O)C=C4C[C@@H](O)CC[C@]4(C)[C@H]3CC[C@]12C [7-ketocholesterol]
Inhibition of carboxylesterase activity of CES1 [2]: < 15%
Inhibitory effect on carboxylesterase activity of THP1 cell lysates (in words) ([3]; pNPV): little inhibitory activity; also recorded: minimal inhibitory effect

CCCCCCCCCCCCCCCCCC(=O)O [stearic acid, Octadecanoic acid]
IC50 [2, 10]: > 100 µM
IC50 [3, 11]: > 100 µM

CCCCC/C=C/C=C1/C(=O)C=C[C@@H]1C/C=C\CCCC(=O)O [15-deoxy-Δ^12,14-Prostaglandin J2]
IC50 [2, 12]: 13 ± 3 µM

CCCCC/C=C\C/C=C\C/C=C\CCCCC(=O)O [γ-linolenic acid, 6Z,9Z,12Z-Octadecatrienoic acid]
IC50 [2, 10]: 19 ± 10 µM
IC50 [3, 11]: 23 ± 3 µM

CCCCCCCCCCCCCCCC(=O)O [palmitic acid, Hexadecanoic acid]
IC50 [2, 10]: 25 ± 13 µM
IC50 [3, 11]: > 100 µM

CC(C)[C@@H](O)CC[C@@H](C)[C@H]1CC[C@H]2[C@@H]3CC=C4C[C@@H](O)CC[C@]4(C)[C@H]3CC[C@]12C [24(S)-HC, 24(S)-hydroxycholesterol]
Inhibitory effect on carboxylesterase activity of THP1 cell lysates (in words) ([3]; pNPV): minimal inhibitory effect
Inhibitory effect on carboxylesterase activity of THP1 cell lysates (in words) ([3]; pNPV, listed as 24(S)-hydroxycholesterol): little inhibitory activity

CCCCCC1OC1C/C=C\C/C=C\C/C=C\CCCC(=O)O (stereo not drawn) [14,15-EET]
IC50 [2, 12]: 38 ± 1 µM

C[C@H](CCC(=O)O)[C@H]1CC[C@H]2[C@@H]3[C@H](O)C[C@@H]4C[C@H](O)CC[C@]4(C)[C@H]3C[C@H](O)[C@]12C [cholate]
IC50 ([2]; read-out: IC50, CES1 enzyme activity, data not shown): ~7000 µM

CCCCCCCC/C=C\CCCCCCCC(=O)O [oleic acid, 9Z-Octadecenoic acid]
IC50 [2, 10]: 7 ± 3 µM
IC50 [3, 11]: 11 ± 4 µM
